For assay [1], the system named is Pseudomonas aeruginosa. Description: Antibacterial activity against Pseudomonas aeruginosa IFO 3448 assessed as growth inhibition at 100 ug/disc after 24 hrs by agar disc-diffusion method. It counts as functional. The procedure, abridged:
(§1)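 Agar disc-diffusion on Mueller-Hinton agar. Sterile 8 mm filter-paper discs carrying 100 µg of agent were laid on the seeded agar. Plates were incubated at 37 °C, and growth-inhibition zone diameters were read after 24 h for bacteria.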

In assay [2] the test system is Escherichia coli. In words: microbe, parasite or virus in culture. The note with it: IFO 3301, 24 h, read-out: DIZ.
For assay [3], the system named is Staphylococcus aureus. Description: Antibacterial activity against Staphylococcus aureus IFO 3060 after 24 hrs by two fold dilution method. The assay is classed as functional.
Assay [4] has as its system Staphylococcus aureus. In words: Antibacterial activity against Staphylococcus aureus IFO 3060 assessed as growth inhibition at 100 ug/disc after 24 hrs by agar disc-diffusion method. It counts as functional. The procedure, abridged: as §1
A general note: A growth-free zone around the sample is the usual read-out of agar diffusion tests.

For assay [5], the system named is Micrococcus luteus. In words: Antibacterial activity against Micrococcus luteus IFO 3232 assessed as growth inhibition at 100 ug/disc after 24 hrs by agar disc-diffusion method. It counts as functional. The procedure, abridged:
as §1

Assay [6] has as its system Bacillus subtilis. In words: Antibacterial activity against Bacillus subtilis IFO 3007 assessed as growth inhibition at 100 ug/disc after 24 hrs by agar disc-diffusion method. It counts as functional. The gist of the method:
as §1

The subject of assay [7] is Bacillus subtilis. In words: Antibacterial activity against Bacillus subtilis IFO 3007 after 24 hrs by two fold dilution method. The assay is classed as functional.
The test system of assay [8] is Micrococcus luteus. Description: Antibacterial activity against Micrococcus luteus IFO 3232 after 24 hrs by two fold dilution method. The assay is classed as functional.
Assay [9] relates to Pseudomonas aeruginosa. In words: Antibacterial activity against Pseudomonas aeruginosa IFO 3448 after 24 hrs by two fold dilution method. The assay is classed as functional.
Assay [10] deals with Escherichia coli. The note with it: IFO 3301, 100 ug/disc.
Assay [11] has as its system Candida albicans. In words: Antifungal activity against Candida albicans IFO 0583 after 24 hrs by two fold dilution method. The assay is classed as functional. The note with it: IFO 0583, 24 h.
Assay [12] concerns Candida albicans. Description: Antifungal activity against Candida albicans IFO 0583 assessed as growth inhibition at 100 ug/disc after 48 hrs by agar disc-diffusion method. The assay is classed as functional. As to conditions: IFO 0583, 48 h, read-out: DIZ.
The test system of assay [13] is Pseudomonas aeruginosa. Description: Antibacterial activity against Pseudomonas aeruginosa IFO 3448 assessed as growth inhibition at 200 ug/disc after 24 hrs by agar disc-diffusion method. The assay is classed as functional. As to conditions: IFO 3448, 24 h, read-out: DIZ.
In assay [14] the test system is Bacillus subtilis. In words: Antibacterial activity against Bacillus subtilis IFO 3007 assessed as growth inhibition at 200 ug/disc after 24 hrs by agar disc-diffusion method. It counts as functional. As to conditions: IFO 3007, 24 h, read-out: DIZ.
Assay [15] relates to Candida albicans. In words: Antifungal activity against Candida albicans IFO 0583 assessed as growth inhibition at 200 ug/disc after 48 hrs by agar disc-diffusion method. The assay is classed as functional. The note with it: IFO 0583, 48 h, read-out: DIZ.
The test system of assay [16] is Escherichia coli. In words: Antibacterial activity against Escherichia coli IFO 3301 assessed as growth inhibition at 200 ug/disc after 24 hrs by agar disc-diffusion method. As to conditions: IFO 3301, 24 h, read-out: DIZ. It counts as functional.
The test system of assay [17] is Escherichia coli. Description: microbe, parasite or virus in culture. The note with it: IFO 3301, 24 h.
For assay [18], the system named is Micrococcus luteus. In words: Antibacterial activity against Micrococcus luteus IFO 3232 assessed as growth inhibition at 200 ug/disc after 24 hrs by agar disc-diffusion method. It counts as functional. The note with it: IFO 3232, 24 h, read-out: DIZ.
The subject of assay [19] is Staphylococcus aureus. In words: Antibacterial activity against Staphylococcus aureus IFO 3060 assessed as growth inhibition at 200 ug/disc after 24 hrs by agar disc-diffusion method. The note with it: IFO 3060, 24 h, read-out: DIZ. The assay is classed as functional.

Values after ≈ are worked out from the molar mass of the structure shown. Bounds are passed on as bounds.

`CC1(C)S[C@@H]2[C@H](NC(=O)[C@H](N)c3ccccc3)C(=O)N2[C@H]1C(=O)O` [AMPICILLIN]: the zone of inhibition at 100 µg/disc came to 16 mm with Pseudomonas aeruginosa [1] (IFO 3448, 24 h, read-out: DIZ); 17 mm in the assay on Escherichia coli [2]; 23 mm with Staphylococcus aureus [4] (IFO 3060, 24 h, read-out: DIZ); 19 mm with Micrococcus luteus [5] (IFO 3232, 24 h, read-out: DIZ); 21 mm in the assay with Bacillus subtilis [6] (IFO 3007, 24 h, read-out: DIZ). Also, the MIC in the assay with Staphylococcus aureus [3] (IFO 3060, 24 h) worked out at 2 µg/mL (≈ 5.72 µM); with Bacillus subtilis [7] (IFO 3007, 24 h), 0.5 µg/mL (≈ 1.43 µM); in the assay on Micrococcus luteus [8] (IFO 3232, 24 h), 2 µg/mL (≈ 5.72 µM); with Pseudomonas aeruginosa [9] (IFO 3448, 24 h), 2 µg/mL (≈ 5.72 µM).
In the case of GENTAMICIN, the inhibition zone (IZ) was 19 mm with Pseudomonas aeruginosa [1], 26 mm in the assay with Staphylococcus aureus [4], 18 mm in the assay with Micrococcus luteus [5] and 25 mm in the assay with Bacillus subtilis [6]. Also, the MIC was found to be 2 µg/mL in the assay on Staphylococcus aureus [3], 2 µg/mL against Bacillus subtilis [7], 2 µg/mL in the assay with Micrococcus luteus [8] and 1 µg/mL against Pseudomonas aeruginosa [9]. Further, the IZ in the assay on Escherichia coli [10] is 20 mm.
In the assay on Candida albicans [11], `Clc1ccccc1C(c1ccccc1)(c1ccccc1)n1ccnc1` [CLOTRIMAZOLE] showed an MIC of 2 µg/mL (≈ 5.8 µM). Further, the zone of inhibition at 100 µg/disc in the assay with Candida albicans [12] was found to be 21 mm.
Turning to `Cn1c(C23CC4CC(CC(C4)C2)C3)nn(CN2CCN(c3cccc(C(F)(F)F)c3)CC2)c1=S`, the zone of inhibition at 200 µg/disc in the assay on Pseudomonas aeruginosa [13] was 21 mm; in the assay on Bacillus subtilis [14], 33 mm; in the assay with Candida albicans [15], < 10 mm; in the assay on Escherichia coli [16] it was 19 mm; in the assay with Micrococcus luteus [18], 28 mm; in the assay on Staphylococcus aureus [19], 30 mm. Also, the MIC with Staphylococcus aureus [3] (IFO 3060, 24 h) came out at 0.5 µg/mL (≈ 1.02 µM); with Bacillus subtilis [7] (IFO 3007, 24 h), 0.5 µg/mL (≈ 1.02 µM); in the assay on Escherichia coli [17] it was 16 µg/mL (≈ 32.5 µM); in the assay with Micrococcus luteus [8] (IFO 3232, 24 h) it was 4 µg/mL (≈ 8.14 µM); with Pseudomonas aeruginosa [9] (IFO 3448, 24 h), 8 µg/mL (≈ 16.3 µM).

The record behind these values is ChEMBL document CHEMBL2424616, “Synthesis and antimicrobial activity of novel 5-(1-adamantyl)-2-aminomethyl-4-substituted-1,2,4-triazoline-3-thiones” (2013).
